# What was measured:
# F1 (hepatoma cell line) = experiment: Survival of mouse F1 cells after 48 hrs by MTS reduction assay; conditions: F1
# SH-SY5Y [1] = experiment: Survival of human SH-SY5Y cells after 48 hrs by MTS reduction assay; assay type: functional, cell-based
# A549 = experiment: Survival of human A549 cells after 48 hrs by MTS reduction assay; assay type: functional, cell-based
# SH-SY5Y [2] = experiment: Death of human SH-SY5Y cells in presence of 20 uM Q-VD-OPh by MTS reduction assay; assay type: functional, cell-based
# BP8 = experiment: Survival of […] AhR -/- BP8 cells after 48 hrs by MTS reduction assay; assay type: functional, cell-based
# SH-SY5Y [3] = experiment: Death of human SH-SY5Y cells in absence of 20 uM Q-VD-OPh by MTS reduction assay; assay type: functional, cell-based
# HCT-116 = experiment: Survival of human HCT116 cells after 48 hrs by MTS reduction assay; assay type: functional, cell-based
# Summary of the method: (§1)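 Viability read by MTS reduction. IC50 taken from dose-response curves, triplicate measurements. HCT116 grown in McCoy's 5A with 10% FCS. MDA-MB-231 grown in DMEM with 10% FCS and seeded at 7500 cells/well.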
# SH-SY5Y [4] = experiment: Survival of human SH-SY5Y cells after 24 hrs by MTS reduction assay; assay type: functional, cell-based
# SH-SY5Y [5] = experiment: Death of human SH-SY5Y cells at 25 uM after 48 hrs by LDH release assay; assay type: functional
# Summary of the method: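 SH-SY5Y human neuroblastoma cells were grown in DMEM with 2 mM L-glutamine, antibiotics and 10% FCS at 37 °C under 5% CO2. […] Lactate dehydrogenase release was measured 48 h after addition and expressed as percent cell death.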
# PC-3 = experiment: Survival of human PC3 cells after 48 hrs by MTS reduction assay; assay type: functional, cell-based
# MDA-MB-231 = experiment: Survival of human MDA-MB-231 cells after 48 hrs by MTS reduction assay; assay type: functional, cell-based
# Summary of the method: as §1
# HT-29 = experiment: Survival of human HT29 cells after 48 hrs by MTS reduction assay; assay type: functional, cell-based
# [6] = biological target: Cyclin-dependent kinase 5/CDK5 activator 1 (Homo sapiens, UniProt Q00535+Q15078); experiment: (§2) Inhibition of mammalian CDK5/p25; assay type: protein-complex assay
# Sequence of Cyclin-dependent kinase 5/CDK5 activator 1 (Homo sapiens, UniProt Q00535+Q15078) (Q00535 whole entry, the tested form may be a part): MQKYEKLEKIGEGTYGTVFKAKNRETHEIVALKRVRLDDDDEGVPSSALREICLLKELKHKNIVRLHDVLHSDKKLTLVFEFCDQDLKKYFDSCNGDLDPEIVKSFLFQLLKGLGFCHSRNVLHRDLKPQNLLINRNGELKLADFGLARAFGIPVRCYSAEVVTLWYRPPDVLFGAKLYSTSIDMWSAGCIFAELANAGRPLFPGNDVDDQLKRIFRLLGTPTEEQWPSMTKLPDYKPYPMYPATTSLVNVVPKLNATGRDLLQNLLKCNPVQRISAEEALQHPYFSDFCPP
# Sequence of Cyclin-dependent kinase 5/CDK5 activator 1 (Homo sapiens, UniProt Q00535+Q15078) (Q15078 whole entry, the tested form may be a part): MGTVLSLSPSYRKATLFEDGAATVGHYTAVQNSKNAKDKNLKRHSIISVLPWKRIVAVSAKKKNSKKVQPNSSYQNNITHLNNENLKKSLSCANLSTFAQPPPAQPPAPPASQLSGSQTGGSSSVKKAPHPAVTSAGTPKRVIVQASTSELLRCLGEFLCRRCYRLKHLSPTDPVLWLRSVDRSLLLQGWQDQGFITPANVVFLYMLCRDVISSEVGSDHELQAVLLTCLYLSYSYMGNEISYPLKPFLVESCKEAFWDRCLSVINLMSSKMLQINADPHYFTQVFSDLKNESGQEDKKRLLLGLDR
# Summary of the method: (§3)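 Recombinant CDK5 and p25, each expressed in E. coli as GST fusions and affinity-purified on glutathione agarose, mixed in equal amounts. Phosphate incorporation onto P81 paper read by scintillation counting, blank subtracted. Activity taken as % of uninhibited. IC50 from dose-response curves.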
# SH-SY5Y [7] = experiment: Survival of human SH-SY5Y cells at 25 uM by MTS reduction assay; assay type: functional, cell-based; conditions: for viability at 25 µM: Homo sapiens, SH-SY5Y, read-out: Survival
# Summary of the method: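 Viability was read by MTS reduction and expressed as percent of untreated cells, as the average ± SE of three independent measurements, representative of two independent experiments.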
# HEK293 = experiment: Survival of human HEK293 cells after 48 hrs by MTS reduction assay; assay type: functional, cell-based
# Huh-7 = experiment: Survival of human Huh7 cells after 48 hrs by MTS reduction assay; assay type: functional, cell-based
# [8] = Survival of mouse F1 cells after 48 hrs by MTS reduction assay; conditions: Mus musculus, F1, 48 h
# [9] = Inhibition of starfish CDK1/cyclin B in presence of 15 uM ATP; set-up: species or system Marthasterias glacialis
# [10] = biological target: Cyclin-dependent kinase 5/CDK5 activator 1 (Homo sapiens, UniProt Q00535); experiment: as §2; assay type: protein-complex assay
# Sequence of Cyclin-dependent kinase 5/CDK5 activator 1 (Homo sapiens, UniProt Q00535) (Q00535 whole entry): as the sequence (Q00535 whole entry, the tested form may be a part) above
# Sequence of Cyclin-dependent kinase 5/CDK5 activator 1 (Homo sapiens, UniProt Q00535) (Q15078 whole entry, further chain): as the sequence (Q15078 whole entry, the tested form may be a part) above
# Summary of the method: as §3
# [11] = biological target: Glycogen synthase kinase-3 (Homo sapiens, UniProt P49840+P49841); experiment: Inhibition of porcine brain GSK3alpha/beta; conditions: Sus scrofa
# Sequence of Glycogen synthase kinase-3 (P49840 whole entry, looked up): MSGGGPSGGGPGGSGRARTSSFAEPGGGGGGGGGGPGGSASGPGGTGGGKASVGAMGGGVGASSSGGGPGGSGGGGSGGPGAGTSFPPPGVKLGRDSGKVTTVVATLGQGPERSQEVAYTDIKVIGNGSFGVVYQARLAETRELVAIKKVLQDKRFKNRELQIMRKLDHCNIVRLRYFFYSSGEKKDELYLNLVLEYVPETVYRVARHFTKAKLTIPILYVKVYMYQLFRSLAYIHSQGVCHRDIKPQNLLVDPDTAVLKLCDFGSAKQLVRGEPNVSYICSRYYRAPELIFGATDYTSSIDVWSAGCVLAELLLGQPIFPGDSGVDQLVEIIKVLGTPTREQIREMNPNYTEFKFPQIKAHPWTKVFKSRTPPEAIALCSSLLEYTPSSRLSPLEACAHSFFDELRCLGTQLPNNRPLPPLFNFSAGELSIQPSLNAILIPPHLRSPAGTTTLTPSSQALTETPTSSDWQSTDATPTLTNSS
# Sequence of Glycogen synthase kinase-3 (P49841 whole entry, looked up): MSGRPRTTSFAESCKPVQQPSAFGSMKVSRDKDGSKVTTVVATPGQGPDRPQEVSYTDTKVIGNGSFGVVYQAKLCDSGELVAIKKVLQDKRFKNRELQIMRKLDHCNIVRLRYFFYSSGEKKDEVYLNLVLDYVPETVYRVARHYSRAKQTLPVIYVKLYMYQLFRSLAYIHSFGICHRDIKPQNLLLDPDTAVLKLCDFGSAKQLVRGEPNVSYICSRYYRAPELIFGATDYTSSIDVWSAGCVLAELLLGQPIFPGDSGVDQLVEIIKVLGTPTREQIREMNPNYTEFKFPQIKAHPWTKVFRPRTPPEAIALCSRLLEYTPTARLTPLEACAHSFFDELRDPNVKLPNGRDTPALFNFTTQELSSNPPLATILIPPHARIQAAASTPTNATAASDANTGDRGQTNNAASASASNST
# [12] = Homo sapiens, SH-SY5Y, read-out: IC50
Compound,IC50 (BP8; bp8),IC50 (HCT-116; hct-116),Activity (SH-SY5Y [5]),IC50 (MDA-MB-231; mda-mb-231),IC50 (HT-29; ht-29),Survival (SH-SY5Y [7]),IC50 (HEK293; hek293),IC50 (Huh-7; huh-7),IC50 [8],"IC50 (SH-SY5Y [1]; Homo sapiens, SH-SY5Y, 48 h)","IC50 (A549; Homo sapiens, A549, 48 h)","IC50 (SH-SY5Y [2]; Homo sapiens, SH-SY5Y)","IC50 (BP8; Mus musculus, BP8, 48 h)",IC50 (SH-SY5Y [3]; [12]),"IC50 (HCT-116; Homo sapiens, HCT-116, 48 h)","IC50 (SH-SY5Y [4]; Homo sapiens, SH-SY5Y, 24 h)","IC50 (PC-3; Homo sapiens, PC-3, 48 h)",viability at 25 µM (SH-SY5Y [7]),IC50 [9],IC50 [10],other results
Oc1[nH]c2c(Br)cccc2c1C1=Nc2ccccc2/C1=N\OCCN1CCNCC1,5.6 µM,5.4 µM,94%,5.3 µM,6.3 µM,3%,5 µM,5.3 µM,,,,,,,,,,,,,IC50 (F1 (hepatoma cell line)): 1.7 µM; IC50 (SH-SY5Y [1]; sh-sy5y): 6.2 µM; IC50 (A549; a549): 5.9 µM; IC50 (SH-SY5Y [2]; sh-sy5y): 10.3 µM; IC50 (SH-SY5Y [3]): 10 µM; IC50 (SH-SY5Y [4]; sh-sy5y): 10.5 µM; IC50 (PC-3; pc-3): 6.1 µM; IC50 [6]: > 10 µM
O=Nc1c(-c2c(O)[nH]c3c(Br)cccc23)[nH]c2ccccc12,,,94%,,,,,,8 µM,7.1 µM,21.8 µM,7 µM,19.4 µM,7 µM,6.2 µM,8 µM,19.8 µM,4%,,,"IC50 (MDA-MB-231; Homo sapiens, MDA-MB-231, 48 h): 10.5 µM; IC50 (HT-29; Homo sapiens, HT-29, 48 h): 21.2 µM; IC50 (HEK293; Homo sapiens, HEK293, 48 h): 12.3 µM; IC50 (Huh-7; Homo sapiens, Huh-7, 48 h): 9 µM"
Cl.Oc1[nH]c2c(Br)cccc2c1C1=Nc2ccccc2/C1=N\OCCN1CCCC1,,,80%,,,,,,3.1 µM,2 µM,16 µM,,> 30 µM,,3.8 µM,3.1 µM,30 µM,12%,> 100 µM,> 10 µM,"IC50 (SH-SY5Y [3]; sh-sy5y, read-out: IC50): 2.8 µM; IC50 (MDA-MB-231; Homo sapiens, MDA-MB-231, 48 h): > 30 µM; IC50 (HEK293; Homo sapiens, HEK293, 48 h): > 30 µM; IC50 (Huh-7; Homo sapiens, Huh-7, 48 h): 13.6 µM"
Cl.Cn1c(O)c(C2=Nc3ccccc3/C2=N\OCCN2CCCC2)c2cccc(Br)c21,7.5 µM,5.1 µM,94%,12 µM,5.4 µM,1%,8 µM,5.6 µM,2.9 µM,4 µM,14.6 µM,13 µM,,5 µM,,7.3 µM,19 µM,,> 10 µM,> 10 µM,
O=Nc1c(-c2c(O)[nH]c3c(Cl)cccc23)[nH]c2ccccc12,,,92%,,,,,,,12 µM,,11 µM,,10 µM,,14 µM,,7%,3.7 µM,6 µM,IC50 [11]: 21 µM

# From ChEMBL document CHEMBL1137414, “3'-Substituted 7-halogenoindirubins, a new class of cell death inducing agents” (J Med Chem, 2006)
